# Experimental data published in ChEMBL document CHEMBL1155811, “Bioactive brominated metabolites from the Red Sea sponge Pseudoceratina arabica” (2008).
# The source made the active and inactive calls. The calls are words filed in the database; no cut-off is given here.
# How the values were obtained:
# Klebsiella pneumoniae = assay: Antibacterial activity against Klebsiella pneumoniae ATCC 10032 assessed as inhibition zone at 1 mg after 24 hrs by agar diffusion method; format: functional; conditions: ATCC 10032, 24 h, read-out: IZ
# Summary of the method: (§1)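 Agar diffusion (cup method). Each compound, 1 mg dissolved in 1 mL DMF; 100 µL of this solution was placed in cups cut in seeded agar. Plates were incubated at 37 °C for 24 h and the inhibition zone was measured.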
# HCT-116 = assay: Cytotoxicity against human HCT116 cells at 10 ug/mL by MTT assay; format: functional, cell-based
# Jejunum [1] = assay: Parasympatholytic activity in isolated rabbit jejunum assessed as decrease in nicotine-induced intestinal contraction; format: functional, tissue-based; conditions: Oryctolagus cuniculus
# Summary of the method: (§2)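 Isolated rabbit jejunum. Compounds in distilled H2O (1.0 mg/mL stock), used at 1/1000 and 1/100 dilutions. Normal contractions recorded first. Then 0.1 mL nicotine (1/1000 dilution) or 10 gamma acetylcholine (0.1 mL of 1/10 000 dilution) added after the compound. Change in intestinal contraction recorded.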
# Jejunum [2] = assay: Parasympatholytic activity in isolated rabbit jejunum assessed as decrease in 10gamma-acetylcholine induced intestinal contraction; format: functional, tissue-based; conditions: Oryctolagus cuniculus; summary of the method: as §2
# Heart [3] = assay: Parasympatholytic activity in isolated perfused rabbit heart assessed as decrease in nicotine-induced effect; format: functional, tissue-based; conditions: Oryctolagus cuniculus
# Summary of the method: (§3)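 Rabbit heart perfused by modified Langendorff method. Normal contractions recorded and receptors (nicotinic, muscarinic, histaminergic, adrenergic) checked. Compound added at 1/100 dilution of 1.0 mg/mL aqueous stock. Then 0.1 mL nicotine (1/1000 dilution of 1 mL/100 mL H2O) or 10 gamma acetylcholine (0.1 mL of 1/10 000 dilution of 1 g/100 mL H2O) given; change in contraction recorded.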
# Heart [4] = assay: Parasympatholytic activity in isolated perfused rabbit heart assessed as decrease in 10gamma-acetylcholine induced effect; format: functional, tissue-based; conditions: Oryctolagus cuniculus; summary of the method: as §3
# Staphylococcus aureus = assay: Antibacterial activity against Staphylococcus aureus ATCC 6538P assessed as inhibition zone at 1 mg after 24 hrs by agar diffusion method; format: functional; conditions: read-out: IZ; summary of the method: as §1
# Pseudomonas aeruginosa = assay: Antibacterial activity against Pseudomonas aeruginosa ATCC 9027 assessed as inhibition zone at 1 mg after 24 hrs by agar diffusion method; format: functional; conditions: ATCC 9027, 24 h, read-out: IZ; summary of the method: as §1
# Candida albicans = assay: Antifungal activity against Candida albicans ATCC 2091 assessed as inhibition zone at 1 mg after 24 hrs by agar diffusion method; format: functional; conditions: ATCC 2091, 24 h, read-out: IZ
# Summary of the method: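 Agar diffusion (cup) assay; Candida albicans ATCC 2091. Compound 1 mg dissolved in 1 mL DMF, 100 µL placed per cup; incubated 37 °C for 24 h; inhibition zone measured in mm.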
structure (smiles),measurement,setting,value
COc1c(Br)cc(O)c(O)c1C=O,zone of inhibition at 1000 µg/disc,Klebsiella pneumoniae,3 mm
same,Activity,HCT-116,Not toxic
C[N+]1=C2C=C(N)C(=O)c3[nH]cc(c32)CC1,Activity,HCT-116,Not toxic
N#CC(=O)NCCCOc1c(Br)cc(CCN)cc1Br,Activity,HCT-116,Not toxic
NCCCOc1c(Br)cc(C(O)CN)cc1Br (stereo not drawn),Activity,HCT-116,Not toxic
NCCCOc1c(Br)cc(CCN)cc1Br,Activity,Jejunum [1],Active
same,Activity,Jejunum [2],Active
same,Activity,Heart [3],Active
same,Activity,Heart [4],Active
same,Activity,HCT-116,Not toxic
CCOC(=O)c1c(O)c(O)cc(Br)c1OC [CERATINOPHENOL A],zone of inhibition at 1000 µg/disc,Staphylococcus aureus,7 mm
same,zone of inhibition at 1000 µg/disc,Pseudomonas aeruginosa,4 mm
same,zone of inhibition at 1000 µg/disc,Klebsiella pneumoniae,3 mm
same,zone of inhibition at 1000 µg/disc,Candida albicans,2 mm
same,Activity,HCT-116,Not toxic
NCCc1cc(Br)c(OCCCNC(=O)C(N)=O)c(Br)c1 [MOLOKA'IAKITAMIDE],Activity,Jejunum [1],Active
same,Activity,Jejunum [2],Active
same,Activity,Heart [3],Active
same,Activity,Heart [4],Active
same,zone of inhibition at 1000 µg/disc,Candida albicans,3 mm
same,Activity,HCT-116,Not toxic
COC1=C(Br)C[C@]2(OC=C1Br)ON=C(C(=O)NCCCOc1c(Br)cc(CCN)cc1Br)[C@@H]2O [PSAMMAPLYSIN A],zone of inhibition at 1000 µg/disc,Klebsiella pneumoniae,3 mm
same,Activity,HCT-116,Not toxic
